Experimental data as given in ChEMBL document CHEMBL2331445, “Chemical, biochemical and microbiological properties of a brominated nitrovinylfuran with broad-spectrum antibacterial activity” (Bioorg Med Chem, 2013).
≈ marks a conversion by molar mass, not a printed value. Calls of active or inactive are those of the source. The rule behind the calls is not given here.

Legend:
[1] = Cytotoxicity against human SW707 cells after 72 hrs by crystal violet staining method; type: ADME, cell-based; conditions: SW707, 72 h
CAPAN-1 = assay: Cytotoxicity against human Capan1 cells after 72 hrs by crystal violet staining method; type: ADME, cell-based; conditions: CAPAN-1, 72 h
Ca-Ski = assay: Cytotoxicity against human CaSki cells after 72 hrs by crystal violet staining method; type: ADME, cell-based
Calu-6 = assay: Cytotoxicity against human Calu6 cells after 72 hrs by crystal violet staining method; type: ADME, cell-based; conditions: Calu-6, 72 h
MeWo = assay: Cytotoxicity against human MeWo cells after 72 hrs by crystal violet staining method; type: ADME, cell-based
A-431 = assay: Cytotoxicity against human A431 cells after 72 hrs by crystal violet staining method; type: ADME, cell-based; conditions: A-431, 72 h
[2] = Cytotoxicity against human Flow 2002 cells after 72 hrs by crystal violet staining method; type: ADME, cell-based; conditions: Flow 2002, 72 h
HaCaT = assay: Cytotoxicity against human HaCaT cells after 72 hrs by crystal violet staining method; type: ADME, cell-based
Staphylococcus aureus [3] = assay: microbe, parasite or virus in culture; type: functional; conditions: NCTC 10442
Staphylococcus aureus [4] = assay: microbe, parasite or virus in culture; type: functional; conditions: ATCC 25923
[5] = Inhibition of Staphylococcus aureus MurA2 expressed in Escherichia coli BL21(lambdaDE3) using UNAG and PEP as substrate incubated for 10 mins prior to PEP addition measured after 60 mins by spectrophotometric analysis
[6] = Inhibition of Pseudomonas aeruginosa MurA expressed in Escherichia coli BL21(lambdaDE3) using UNAG and PEP as substrate incubated for 10 mins prior to PEP addition measured after 60 mins by spectrophotometric analysis
[7] = biological target: UDP-N-acetylglucosamine 1-carboxyvinyltransferase (Escherichia coli K-12, UniProt P0A749, C115D); assay: Inhibition of Escherichia coli MurA C115D mutant expressed in Escherichia coli BL21(lambdaDE3) using UNAG and PEP as substrate incubated for 10 mins prior to PEP addition measured after 60 mins by spectrophotometric analysis
Sequence of UDP-N-acetylglucosamine 1-carboxyvinyltransferase (Escherichia coli K-12, UniProt P0A749, C115D) (P0A749 whole entry C115D): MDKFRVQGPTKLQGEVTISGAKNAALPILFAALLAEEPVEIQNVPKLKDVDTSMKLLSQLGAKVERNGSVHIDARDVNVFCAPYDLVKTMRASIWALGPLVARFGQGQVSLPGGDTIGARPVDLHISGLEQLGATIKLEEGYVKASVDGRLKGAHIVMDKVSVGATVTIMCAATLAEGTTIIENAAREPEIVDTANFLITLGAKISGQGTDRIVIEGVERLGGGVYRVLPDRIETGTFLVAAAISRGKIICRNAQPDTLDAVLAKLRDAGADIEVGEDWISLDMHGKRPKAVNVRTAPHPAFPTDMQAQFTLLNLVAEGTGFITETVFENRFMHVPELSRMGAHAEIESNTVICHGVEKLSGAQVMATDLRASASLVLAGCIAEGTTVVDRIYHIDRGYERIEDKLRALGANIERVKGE

Pseudomonas aeruginosa = assay: microbe, parasite or virus in culture; type: functional; conditions: ATCC 27853
Escherichia coli [8] = assay: microbe, parasite or virus in culture; type: functional; conditions: ATCC 25922
Dengue virus = conditions: at 50 µM
[9] = biological target: Prothrombin (Homo sapiens) (UniProt P00734); conditions: at 25 µM
[10] = biological target: Methionine aminopeptidase 2 (Homo sapiens) (UniProt P50579); conditions: at 10 µM
Sequence of Methionine aminopeptidase 2 (Homo sapiens) (P50579 2-478 limits assumed): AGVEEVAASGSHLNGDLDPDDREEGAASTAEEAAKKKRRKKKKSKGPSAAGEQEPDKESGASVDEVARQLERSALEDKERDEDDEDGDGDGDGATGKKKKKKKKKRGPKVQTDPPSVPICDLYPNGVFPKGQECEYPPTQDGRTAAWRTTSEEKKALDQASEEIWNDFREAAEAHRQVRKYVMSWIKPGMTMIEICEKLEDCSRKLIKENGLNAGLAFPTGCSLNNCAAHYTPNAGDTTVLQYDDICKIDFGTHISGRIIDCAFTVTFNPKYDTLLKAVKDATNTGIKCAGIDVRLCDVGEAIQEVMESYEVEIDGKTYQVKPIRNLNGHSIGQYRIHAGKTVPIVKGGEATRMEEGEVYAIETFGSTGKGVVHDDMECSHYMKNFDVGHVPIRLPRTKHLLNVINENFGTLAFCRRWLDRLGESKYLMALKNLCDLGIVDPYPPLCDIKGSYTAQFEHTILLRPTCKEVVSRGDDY

[11] = biological target: Methionine aminopeptidase 1 (Homo sapiens) (UniProt P53582); conditions: at 10 µM
Escherichia coli [12] = conditions: at 10 µM
[13] = biological target: T1, UDP-N-acetylglucosamine 1-carboxyvinyltransferase (Escherichia coli K-12, UniProt P0A749); assay: Inhibition of Escherichia coli MurA expressed in Escherichia coli BL21(lambdaDE3) using UNAG and PEP as substrate incubated for 10 mins prior to PEP addition measured after 60 mins by spectrophotometric analysis
T1 sequence (P0A749 whole entry): as the sequence (P0A749 whole entry C115D) above, with D115C counted along it

[14] = biological target: T1, UDP-N-acetylglucosamine 1-carboxyvinyltransferase; assay: Induction of Escherichia coli MurA-mediated 2-bromo-5-(2-nitrovinyl)furan formation assessed as enzyme-(R)-methyl 3-mercapto-2-(6-methoxy-2-oxo-2H-chromene-3-carboxamido)propanoate adduct level at 200 to 300 uM after 1 hr by SDS-PAGE analysis
How it was run: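 E. coli MurA was incubated with the fluorescent coumarin cysteine thiol, with or without test compound. After 1 h, aliquots were quenched in non-reducing Laemmli buffer (one sample in reducing buffer), heated to 95 °C for 3 min and run on 12% SDS-PAGE. Protein-bound fluorophore was imaged at 365 nm excitation.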

[15] = Drug degradation assessed as 5-bromofuran-2-carbaldehyde formation at 100 uM by HPLC-UV analysis in absence of MurA; type: physicochemical
How it was run: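 Test compound (100 µM) was held under standard MurA assay buffer conditions without enzyme, then stopped at several time points. HPLC-UV used a C18 column, 37 °C, and a 0.1% TFA water/acetonitrile gradient. Aldehyde formation was followed at 290 nm.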

[16] = test system: UDP-N-acetylglucosamine 1-carboxyvinyltransferase (Escherichia coli K-12), P0A749 [C115D]; assay: Inhibition of Escherichia coli MurA C115D mutant expressed in Escherichia coli BL21(lambdaDE3) using UNAG and PEP as substrate at 50 to 500 uM incubated for 30 mins by 2,2'-dithiopyridine based spectrophotometric analysis
Sequence of UDP-N-acetylglucosamine 1-carboxyvinyltransferase (Escherichia coli K-12), P0A749 [C115D] (P0A749 whole entry C115D): as the sequence (P0A749 whole entry C115D) above
How it was run: (§1)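 MurA (wild-type or C115D) was incubated with test compound at an equimolar ratio or 10-fold excess in 50 mM Tris pH 7.8 at room temperature for 30 min. 2,2'-Dithiodipyridine was then added in 0.5 M citrate pH 4 with 6 M urea for 30 min and quenched with 4% TFA. 2-Thiopyridone was measured by HPLC at 342 nm against a compound-free control.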

[17] = biological target: UDP-N-acetylglucosamine 1-carboxyvinyltransferase (Escherichia coli K-12) (UniProt P0A749); assay: Inhibition of Escherichia coli MurA expressed in Escherichia coli BL21(lambdaDE3) using UNAG and PEP as substrate at 50 to 500 uM incubated for 30 mins by 2,2'-dithiopyridine based spectrophotometric analysis; how it was run: as §1
Sequence of UDP-N-acetylglucosamine 1-carboxyvinyltransferase (Escherichia coli K-12) (P0A749 whole entry): as the sequence (P0A749 whole entry C115D) above, with D115C counted along it

[18] = Induction of GSSG formation in citrate buffer at 100 uM by RP-LC/MS analysis
[19] = Induction of GSH-adduct formation in citrate buffer at100 uM by RP-LC/MS analysis; conditions: 100 µM
[20] = Prodrug activation in citrate buffer assessed as debromination at 100 uM at pH 6 in presence of GSH; type: physicochemical; conditions: pH 6, 100 µM
How it was run: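 Inhibitor and glutathione, each at 100 µM final, in 50 mM sodium citrate pH 6.0. Aliquots were withdrawn every 30 s for 3 min and at 4 and 5 min, quenched, and analysed by reversed-phase HPLC-UV.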

[21] = Half life of the compound in Muller-Hinton medium at 100 uM at pH 5.8; type: physicochemical
How it was run: (§2)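 Compound (100 µM) was dissolved in Müller-Hinton medium (pH 7.2, or adjusted to pH 5.8) and aliquots were injected onto HPLC at different time points. Parent disappearance was read at 390 nm. Half-life came from a first-order plot of log peak area versus time, t1/2 = ln2/kobs.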

[22] = Drug degradation in Muller-Hinton medium assessed as disappearance of parent compound at 100 uM at pH 7.2 by HPLC-UV analysis; type: physicochemical; conditions: buffer, pH 7.2, 100 µM; TDE = time-dependent effect; how it was run: as §2
[23] = Half life of the compound in Muller-Hinton medium at 100 uM at pH 7.2; type: physicochemical; how it was run: as §2
[24] = Half life of the compound in citrate buffer at pH 6
[25] = Half life of the compound in tris buffer at pH 7.8
[26] = Cytotoxicity against human lymphoblastoid cells assessed as cell vaibility at 3.4 uM; type: cell-based; conditions: read-out: Activity
[27] = biological target: UDP-N-acetylglucosamine 1-carboxyvinyltransferase (Escherichia coli K-12) (UniProt P0A749); assay: Irreversible inhibition of Escherichia coli MurA expressed in Escherichia coli BL21(lambdaDE3) using UNAG and PEP as substrate at 1.25 uM incubated up to 80 min prior to PEP addition measured after 60 mins by spectrophotometric analysis; conditions: TDE = time-dependent effect
How it was run: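 Phosphate-release MurA assay: 12 nM E. coli MurA, 250 µM UNAG, 125 µM PEP, 25 mM Tris pH 7.8, 0.1% BSA, 37 °C. The pre-incubation period of inhibitor with enzyme was varied before PEP addition. Reaction ran 60 min, was stopped with malachite green reagent, and read at 620 nm.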

[28] = biological target: UDP-N-acetylglucosamine 1-carboxyvinyltransferase (Escherichia coli K-12) (UniProt P0A749); assay: Inhibition of Escherichia coli MurA expressed in Escherichia coli BL21(lambdaDE3) using UNAG and PEP as substrate at 5 uM incubated for 10 mins […] measured after 60 mins by spectrophotometric analysis
How it was run: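 MurA (12 nM) was pre-incubated with UNAG and inhibitor for 10 min at 37 °C, and the reaction was started with PEP. Final conditions: UNAG 250 µM, PEP 125 µM, 25 mM Tris pH 7.8, 0.1% BSA, 1% DMSO. After 60 min at 37 °C, malachite green/molybdate reagent was added and phosphate was read at 620 nm after 10 min. Run in triplicate.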

[29] = biological target: UDP-N-acetylglucosamine 1-carboxyvinyltransferase (Escherichia coli K-12) (UniProt P0A749); conditions: 100 nM
[30] = biological target: UDP-N-acetylglucosamine 1-carboxyvinyltransferase (Escherichia coli K-12) (UniProt P0A749); conditions: 200 nM

SMILES	IC50 [1] [µM]	IC50 (CAPAN-1) [µM]	IC50 (Ca-Ski) [µM]	IC50 (Calu-6) [µM]	IC50 (MeWo) [µM]	IC50 (A-431) [µM]	IC50 [2] [µM]	IC50 (HaCaT) [µM]	MIC (Staphylococcus aureus [3]) [µg/mL]	MIC (Staphylococcus aureus [4]) [µg/mL]	IC50 ([5]; read-out: IC50) [µM]	IC50 ([6]; read-out: IC50) [µM]	IC50 [7]	MIC (Pseudomonas aeruginosa) [µg/mL]	MIC (Escherichia coli [8]) [µg/mL]	inhibition (Dengue virus)	inhibition [9]	inhibition [10]	inhibition [11]	inhibition (Escherichia coli [12])	other results
C=C1C(=O)O[C@@H]2/C=C(\CO)CC/C=C(\C)C[C@H](OC(=O)C(=C)[C@H](O)CO)[C@@H]12 [CNICIN]	≥ 100	93	≥ 100	44	≥ 100	27	82	80	> 32	> 32	20.4	10.3	Not Active	> 32	> 32	inactive	inactive	9%	inactive	inactive	
C[N+](=O)[O-] [NITROMETHANE]	≥ 100	≥ 100	≥ 100	≥ 100	≥ 100	≥ 100	≥ 100	≥ 100	> 32	8 (≈ 131 µM)			Not Active	8 (≈ 131 µM)	32 (≈ 524 µM)	inactive	inactive	inactive	inactive	inactive	IC50 [5]: Not Active; IC50 [6]: Not Active; IC50 [13]: Not Active
O=[N+]([O-])/C(Br)=C/c1ccc(Br)o1	47	36	50	10	43	24	9	33	4 (≈ 13.5 µM)	4 (≈ 13.5 µM)	3.9	2.8		2 (≈ 6.74 µM)	4 (≈ 13.5 µM)	12%	8%	13%	inactive	85%	IC50 ([7]; read-out: IC50): 18.7 µM; IC50 ([13]; read-out: IC50): 2.8 µM; Drug metabolism [14]: Active; Stability [15]: Unstable; inhibition [16]: Active; inhibition [17]: Active; Activity [18]: Not Active; Activity [19]: Not Active; Drug metabolism [20]: Active; half-life at 100 µM [21]: 60 min; Drug degradation [22]: tde; half-life at 100 µM [23]: 8 min; half-life [24]: 360 min; half-life [25]: 30 min; viability at 3.4 µM [26]: > 70%; inhibition [27]: tde; inhibition [28]: Active
C[C@@H]1O[C@@H]1P(=O)(O)O [FOSFOMYCIN]	≥ 100	≥ 100	≥ 100	≥ 100	≥ 100	≥ 100	≥ 100	≥ 100	4 (≈ 29 µM)	4 (≈ 29 µM)	1.1	10.5	Not Active	1 (≈ 7.24 µM)	2 (≈ 14.5 µM)	inactive	inactive	inactive	inactive	inactive	IC50 ([13]; read-out: IC50): 0.1 µM; inhibition [16]: inactive; inhibition [29]: tde; inhibition [30]: inactive
